For three compounds, Activity and IC50 results are on record in ChEMBL document CHEMBL2034961, “Kinase inhibitory potencies and in vitro antiproliferative activities of N-10 substituted pyrrolo[2,3-a]carbazole derivatives” (Bioorg Med Chem Lett, 2012).

A word on the IC50: it is the concentration at which inhibition is half-maximal. Higher therefore signals lower potency.

For assay [1], the target named is T1, Serine/threonine-protein kinase pim-1 (Homo sapiens, UniProt P11309). The experiment in a line: Inhibition of Pim-1 using RSRHSSYPAGT as substrate assessed as residual activity at 10 uM after 30 mins. The essentials: (§1)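 Each Pim isoform (Pim-1, Pim-2, Pim-3) was assayed in duplicate by a previously published method. Compounds were tested at single concentrations of 10 and 1, and results are given as percent residual kinase activity.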
Target sequence in this assay (P11309 whole entry, looked up, canonical isoform): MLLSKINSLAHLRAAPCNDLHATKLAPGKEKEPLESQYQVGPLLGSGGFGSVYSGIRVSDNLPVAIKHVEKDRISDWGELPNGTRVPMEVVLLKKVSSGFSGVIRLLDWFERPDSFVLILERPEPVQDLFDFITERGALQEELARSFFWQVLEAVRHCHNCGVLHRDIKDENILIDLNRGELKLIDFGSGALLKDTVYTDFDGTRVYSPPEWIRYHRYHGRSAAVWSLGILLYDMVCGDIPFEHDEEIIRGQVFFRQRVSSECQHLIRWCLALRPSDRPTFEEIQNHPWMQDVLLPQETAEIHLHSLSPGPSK

The target of assay [2] is T1, Serine/threonine-protein kinase pim-1. In words: Inhibition of Pim-1 using RSRHSSYPAGT as substrate assessed as residual activity at 1 uM after 30 mins. A digest of the protocol:
as §1
Target sequence in this assay (P11309 whole entry, looked up, canonical isoform): as above

For assay [3] the target is unchanged. In words: Inhibition of Pim-1 using RSRHSSYPAGT as substrate after 30 mins. A digest of the protocol: (§2)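 Kinase assays on each Pim isoform were run in duplicate by a previously published method.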
Target sequence in this assay (P11309 whole entry, canonical isoform): as the sequence (P11309 whole entry, looked up, canonical isoform) above
Assay [4] deals with Serine/threonine-protein kinase pim-2 (Homo sapiens) (UniProt Q9P1W9). The experiment in a line: Inhibition of Pim-2 using RSRHSSYPAGT as substrate assessed as residual activity at 10 uM after 30 mins. A digest of the protocol:
as §1

For assay [5] the target is unchanged. The experiment in a line: Inhibition of Pim-2 using RSRHSSYPAGT as substrate assessed as residual activity at 1 uM after 30 mins. The essentials:
as §1

Assay [6] deals with T2, Serine/threonine-protein kinase pim-3 (Homo sapiens, UniProt Q86V86). The experiment in a line: Inhibition of Pim-3 using RSRHSSYPAGT as substrate assessed as residual activity at 10 uM after 30 mins. A digest of the protocol: as §1
The target of assay [7] is T2, Serine/threonine-protein kinase pim-3. The experiment in a line: Inhibition of Pim-3 using RSRHSSYPAGT as substrate assessed as residual activity at 1 uM after 30 mins. The essentials: as §1
Assay [8] shares this target. The experiment in a line: Inhibition of Pim-3 using RSRHSSYPAGT as substrate after 30 mins. A digest of the protocol:
as §2

Assay [9] can be described thus: Cytotoxicity against human fibroblasts by resazurin reduction test. In kind it is cell-based. The conditions noted are these: Fibroblast. The essentials:
(§3)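 Antiproliferative effect read by resazurin reduction. Cells were a human fibroblast primary culture, PA1 (ovarian carcinoma), and PC3 and DU145 (prostatic carcinoma).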

Another assay has as its system PA-1. In words: Cytotoxicity against human PA1 cells by resazurin reduction test. It counts as functional, cell-based. A digest of the protocol: as §3
In general terms: Resazurin is reduced to fluorescent resorufin, in cell work by metabolically active cells.

The next assay concerns PC-3. The experiment in a line: Cytotoxicity against human PC3 cells by resazurin reduction test. It counts as functional, cell-based. A digest of the protocol: as §3
Another assay deals with DU-145. In words: Cytotoxicity against human DU145 cells by resazurin reduction test. It counts as functional, cell-based. A digest of the protocol: as §3

Chain of Serine/threonine-protein kinase pim-2 (Homo sapiens) (Q9P1W9 whole entry, looked up): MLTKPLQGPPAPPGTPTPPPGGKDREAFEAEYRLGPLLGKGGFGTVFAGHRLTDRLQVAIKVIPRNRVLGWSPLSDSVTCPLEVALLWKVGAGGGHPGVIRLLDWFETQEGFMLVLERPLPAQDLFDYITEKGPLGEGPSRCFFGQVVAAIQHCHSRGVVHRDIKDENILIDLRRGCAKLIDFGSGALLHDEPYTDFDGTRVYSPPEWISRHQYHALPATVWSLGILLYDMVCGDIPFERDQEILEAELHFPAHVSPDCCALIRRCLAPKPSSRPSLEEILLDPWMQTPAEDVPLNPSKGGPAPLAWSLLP

On to `CC(C)(C)OC(=O)NCCCCn1c2ccccc2c2ccc3c(C=O)c[nH]c3c21`, for which the Activity came to 4% in assay [1]; 23% in assay [2]; 54% in assay [4]; 97% in assay [5]; 3% in assay [6]; 16% in assay [7]. Besides, the IC50 in assay [3] amounted to 470 nM; in [8], 200 nM; in assay [9] it was 17300 nM; in the assay on PA-1, 14900 nM; in the assay on PC-3, 13100 nM; in the assay with DU-145, 12200 nM.
In the case of `CN(C)CCCCn1c2ccccc2c2ccc3c(C=O)c[nH]c3c21`, the Activity was 10% in assay [1]; 24% in [2]; 22% in [4]; 74% in assay [5]; 1% in assay [6]; 7% in assay [7]. Besides, the half-maximal inhibitory concentration (IC50) is 75 nM in assay [3]; 80 nM in assay [8]; 630 nM in [9]; 486 nM in the assay on PA-1; 650 nM in the assay on PC-3; 960 nM with DU-145.
In the case of `N#CCCCCn1c2ccccc2c2ccc3c(C=O)c[nH]c3c21`, the Activity worked out at 1% in assay [1]; 3% in assay [2]; 40% in assay [4]; 32% in [5]; 2% in [6]; 3% in assay [7]. Further, the half-inhibitory concentration (IC50) in [3] came to 46 nM; in assay [8], 41 nM; in assay [9], 14500 nM; in the assay with PA-1, 8000 nM; with PC-3, 16000 nM; with DU-145, 20000 nM.
